Legend:
[1] = target: T1, Pteridine reductase, putative (Trypanosoma brucei, UniProt Q581W1); experiment: Inhibition of recombinant Trypanosoma brucei PTR1 expressed in Escherichia coli BL21 (DE3) cells using H2B as substrate in presence of cytochrome c and NADPH by envision multilabel reader
T1 sequence (Q581W1 whole entry): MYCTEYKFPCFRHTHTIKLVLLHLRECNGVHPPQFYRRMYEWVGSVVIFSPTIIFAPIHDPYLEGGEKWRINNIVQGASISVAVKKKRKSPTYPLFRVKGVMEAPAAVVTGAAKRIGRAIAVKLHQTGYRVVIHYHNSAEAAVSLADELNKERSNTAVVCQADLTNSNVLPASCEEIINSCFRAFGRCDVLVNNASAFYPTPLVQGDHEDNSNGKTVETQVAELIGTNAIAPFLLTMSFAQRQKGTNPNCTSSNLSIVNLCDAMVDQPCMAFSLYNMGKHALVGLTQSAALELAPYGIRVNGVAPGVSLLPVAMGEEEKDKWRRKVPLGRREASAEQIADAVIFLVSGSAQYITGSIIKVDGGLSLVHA

[2] = target: Bifunctional dihydrofolate reductase-thymidylate synthase (Trypanosoma brucei brucei, UniProt Q27783); experiment: Inhibition of recombinant Trypanosoma brucei DHFR-TS expressed in Escherichia coli BL21 (DE3) cells using dihydrofolate as substrate in presence of NADPH by spectrophotometric analysis
Bifunctional dihydrofolate reductase-thymidylate synthase (Trypanosoma brucei brucei, UniProt Q27783), sequence (Q27783 whole entry): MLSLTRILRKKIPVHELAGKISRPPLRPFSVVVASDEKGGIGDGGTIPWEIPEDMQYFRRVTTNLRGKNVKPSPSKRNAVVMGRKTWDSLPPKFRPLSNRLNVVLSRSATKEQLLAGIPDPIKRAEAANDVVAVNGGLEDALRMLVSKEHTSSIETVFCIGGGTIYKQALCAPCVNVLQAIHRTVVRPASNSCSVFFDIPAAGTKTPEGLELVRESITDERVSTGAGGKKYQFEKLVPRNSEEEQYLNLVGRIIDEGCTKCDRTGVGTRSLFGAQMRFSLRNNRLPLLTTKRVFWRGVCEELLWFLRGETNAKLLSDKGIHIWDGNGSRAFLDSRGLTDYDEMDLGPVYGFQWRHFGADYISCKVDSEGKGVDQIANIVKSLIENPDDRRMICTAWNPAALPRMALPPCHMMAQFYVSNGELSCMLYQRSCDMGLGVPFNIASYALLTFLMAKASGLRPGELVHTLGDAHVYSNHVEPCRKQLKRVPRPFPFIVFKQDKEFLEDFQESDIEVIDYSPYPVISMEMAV

[3] = target: Bifunctional dihydrofolate reductase-thymidylate synthase (Leishmania major, UniProt P07382); experiment: Inhibition of recombinant Leishmania major DHFR-TS expressed in Escherichia coli BL21 (DE3) cells using dihydrofolate as substrate in presence of NADPH by spectrophotometric analysis
Bifunctional dihydrofolate reductase-thymidylate synthase (Leishmania major, UniProt P07382), sequence (P07382 whole entry): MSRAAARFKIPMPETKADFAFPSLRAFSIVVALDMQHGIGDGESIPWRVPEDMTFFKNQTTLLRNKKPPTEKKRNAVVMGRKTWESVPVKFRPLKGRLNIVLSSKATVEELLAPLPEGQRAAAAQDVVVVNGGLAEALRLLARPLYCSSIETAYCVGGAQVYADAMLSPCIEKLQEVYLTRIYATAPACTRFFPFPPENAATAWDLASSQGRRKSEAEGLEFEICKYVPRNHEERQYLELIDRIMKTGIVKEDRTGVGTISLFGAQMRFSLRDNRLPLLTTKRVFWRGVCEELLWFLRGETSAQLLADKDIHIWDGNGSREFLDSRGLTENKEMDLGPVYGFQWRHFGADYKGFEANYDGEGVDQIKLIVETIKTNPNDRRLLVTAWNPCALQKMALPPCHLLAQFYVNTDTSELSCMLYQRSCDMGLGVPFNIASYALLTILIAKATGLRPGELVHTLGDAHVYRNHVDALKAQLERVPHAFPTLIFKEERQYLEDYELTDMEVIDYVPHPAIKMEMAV

Dihydrofolate reductase = target: T2, Dihydrofolate reductase (Homo sapiens, UniProt P00374); experiment: Inhibition of recombinant human DHFR expressed in Escherichia coli BL21 (DE3) cells using dihydrofolate as substrate in presence of NADPH by spectrophotometric analysis; assay type: toxicity
T2 sequence (P00374 whole entry): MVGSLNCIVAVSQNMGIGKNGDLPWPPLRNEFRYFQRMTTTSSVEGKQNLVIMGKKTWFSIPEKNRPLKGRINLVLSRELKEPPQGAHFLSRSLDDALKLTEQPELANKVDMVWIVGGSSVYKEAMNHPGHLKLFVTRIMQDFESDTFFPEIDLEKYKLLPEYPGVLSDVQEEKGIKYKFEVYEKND

786-0 = experiment: Mitochondrial toxicity in human 786-0 cells at 10 uM incubated with compound for 6 hrs followed by incubation with MitoTracker Red chloromethyl-X-rosamine dye for 45 mins by imaging analysis relative to control; assay type: cell-based; conditions: 786-0, 6 h
How it was run: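 Tested at 10 μM. 786-O cells kept in RPMI-1640 with 2 mM glutamine, 10% FCS, streptomycin 100 μg/mL and penicillin G 100 U/mL. Mitochondrial toxicity read as MitoTracker Red (chloromethyl-X-rosamine) uptake by high-content imaging.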

A549 = experiment: Cytotoxicity against human A549 cells at 10 uM measured after 48 hrs by Celltiter-Glo assay relative to control; assay type: toxicity, cell-based; conditions: a549, 48 h
How it was run: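 Tested at 10 μM. A549 cells grown in DMEM with 10% FCS, streptomycin 100 μg/mL and penicillin G 100 U/mL. Viability read as cellular ATP by CellTiter-Glo luminescence.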

Pteridine reductase 1 = target: T3, Pteridine reductase 1 (Leishmania major, UniProt Q01782); experiment: Inhibition of recombinant Leishmania major PTR1 expressed in Escherichia coli BL21 (DE3) cells using H2B as substrate in presence of cytochrome c and NADPH by envision multilabel reader
T3 sequence (Q01782 whole entry): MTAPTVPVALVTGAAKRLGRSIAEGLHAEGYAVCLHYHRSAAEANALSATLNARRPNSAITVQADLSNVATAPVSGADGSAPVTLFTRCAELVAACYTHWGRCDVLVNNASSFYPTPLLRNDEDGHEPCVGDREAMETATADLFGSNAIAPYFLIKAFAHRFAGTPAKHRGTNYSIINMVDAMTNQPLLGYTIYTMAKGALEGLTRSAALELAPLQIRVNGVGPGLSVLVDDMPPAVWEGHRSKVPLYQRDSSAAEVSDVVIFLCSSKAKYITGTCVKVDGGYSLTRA

[4] = system: human DHFR versus Trypanosoma brucei PTR1; experiment: Selectivity index, ratio of IC50 for human DHFR to IC50 for Trypanosoma brucei PTR1; assay type: toxicity; conditions: read-out: Ratio IC50
[5] = system: human DHFR versus Leishmania major PTR1; experiment: Selectivity index, ratio of IC50 for human DHFR to IC50 for Leishmania major PTR1; assay type: toxicity; conditions: read-out: Ratio IC50
[6] = system: human DHFR versus Trypanosoma brucei DHFR; experiment: Selectivity index, ratio of IC50 for human DHFR to IC50 for Trypanosoma brucei DHFR; assay type: toxicity; conditions: read-out: Ratio IC50
[7] = system: human DHFR versus Leishmania major DHFR; experiment: Selectivity index, ratio of IC50 for human DHFR to IC50 for Leishmania major DHFR; assay type: toxicity; conditions: read-out: Ratio IC50
[8] = system: Trypanosoma brucei brucei; experiment: Antitrypanosomal activity against bloodstream form of Trypanosoma brucei brucei Lister 427 assessed as parasite growth inhibition at 10 uM incubated for 72 hrs by resazurin dye based analysis relative to control; assay type: functional
[9] = system: Trypanosoma brucei brucei; experiment: Antitrypanosomal activity against bloodstream form of Trypanosoma brucei brucei Lister 427 assessed as parasite growth inhibition incubated for 72 hrs by resazurin dye based analysis; assay type: functional, organism-based; conditions: Lister 427, 72 h
[10] = Cytotoxicity against human THP-1 derived macrophages by colorimetric MTT assay; assay type: toxicity, cell-based, Macrophage; conditions: THP-1 derived macrophages
How it was run: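 CC50 from at least three independent MTT colorimetric cytotoxicity runs on THP-1-derived macrophages. Selectivity index is CC50 (or lower CC50 interval estimate) divided by antiparasitic EC50.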

SMILES	IC50 [1] [nM]	IC50 [2] [nM]	IC50 [3] [nM]	IC50 (Dihydrofolate reductase) [nM]	Activity (786-0) [%]	Activity (A549) [%]	IC50 (Pteridine reductase 1) [nM]	selectivity ratio [4]	selectivity ratio [5]	selectivity ratio [6]	selectivity ratio [7]	inhibition at 10 µM [8] [%]	EC50 [9] [nM]	CC50 [10] [nM]
COC(=O)C1CCN(C(=O)c2ccc(NCc3cnc4nc(N)nc(N)c4n3)cc2)CC1	110	20500	620	51000	0	100								
COC(=O)C1CCN(C(=O)c2ccc(N(C)Cc3cnc4nc(N)nc(N)c4n3)cc2)CC1	50	270	260	44000	0	100								
NC(=O)C1CCN(C(=O)c2ccc(NCc3cnc4nc(N)nc(N)c4n3)cc2)CC1	820	2900	1110		0	0								
COC(=O)C1CCN(C(=O)c2ccc(NCc3cnc4nc(N)nc(N)c4n3)cn2)CC1	550	2570	1360	60000	0									
Nc1nc(N)c2nc(CNc3ccc(C(=O)N4CCC(C(=O)O)CC4)cc3)cnc2n1	1720	1380	600		0	0								
Nc1nc(N)c2nc(CNc3cccc4ccccc34)cnc2n1	10	450	1510	4400	0	0	10	440	440	10	3			
COC(=O)C1CCN(C(=O)c2cccc(NCc3cnc4nc(N)nc(N)c4n3)c2)CC1	150			59000			1690	393	35	3	2			
COc1ccc(CNC(=O)c2ccc(CNCc3cnc4nc(N)nc(N)c4n3)cc2)cc1OC	220				0		1570	455	64	2	1			
Nc1nc(N)c2nc(C(=O)NCc3cccc(C(F)(F)F)c3)cnc2n1	10				0	100	330	10000	303	1	1			
CCN(Cc1cnc2nc(N)nc(N)c2n1)c1ccc(C(=O)N2CCC(C(=O)OC)CC2)cc1	90	620	460	4300	0	100	13300	48		7	9			
COc1cc(Oc2ccc(CNCc3cnc4nc(N)nc(N)c4n3)cc2)cc(OC)c1OC	350				0	100	170	286	588	1	1			
COC(=O)C1CCN(C(=O)c2ccc(SCc3cnc4nc(N)nc(N)c4n3)nc2)CC1	1	2400	9360	89000	20		60	89000	1480	37	10			
CCOC(=O)C1CCCN1C(=O)c1ccc(NCc2cnc3nc(N)nc(N)c3n2)cc1 (stereo not drawn)		980	1210		0			0.08		10	8			
NC(=O)C1CCN(C(=O)Cc2ccc(N(CCCO)Cc3cnc4nc(N)nc(N)c4n3)cc2)CC1	10	18000	1140		0		170					30		
C#CCN(Cc1cnc2nc(N)nc(N)c2n1)c1ccc(C(=O)N2CCC(C(=O)OC)CC2)cc1	40	1180	710	78000			320	1950	244	66	110			
COc1ccc(Oc2ccc(CN(Cc3ccccc3)Cc3cnc4nc(N)nc(N)c4n3)cc2)cc1	240				0		150					100	4530	12500
CN(Cc1cnc2nc(N)nc(N)c2n1)c1ccc(C(=O)N2CCCCC2)cc1	10	1450	2050		15		140	2980	213	21	15			
Nc1nc(N)c2nc(C(=O)NCc3ccccc3)cnc2n1	10				0	100	5500	10000	18	1	1			
CCOC(=O)C1CCN(C(=O)c2ccc(N(CC)Cc3cnc4nc(N)nc(N)c4n3)cc2)CC1	1	230	180	13000			100							
Nc1nc(N)c2nc(CNCc3ccc(Oc4ccccc4)cc3)cnc2n1	190				0		980	526	102	1	1			
Nc1nc(N)c2nc(CNc3ccc(C(=O)NCCc4ccccc4)cc3)cnc2n1	< 0.1	980	720	40300	13	100	30	> 403000	1340	41	56			
CCCOC(=O)C1CCN(C(=O)c2ccc(N(C)Cc3cnc4nc(N)nc(N)c4n3)cc2)CC1	30	3000	150	9000	0	0	410	300	22	3	59			
CCOC(=O)C1CCN(C(=O)c2ccc(N(C)Cc3cnc4nc(N)nc(N)c4n3)cc2)CC1	40	9000	130	12000	0		450	300	27	1	90			
COc1ccc(CNC(=O)c2ccc(CNCc3cnc4nc(N)nc(N)c4n3)cc2)cc1	130				0		1480	769	68	1	1			
